According to ChEMBL document CHEMBL1129929, “Analogues of methotrexate in rheumatoid arthritis. 1. Effects of 10-deazaaminopterin analogues on type II collagen-induced arthritis in mice” (J Med Chem, 1997):

Legend:
Mus musculus [1] = assay: Tested for antiinflammatory activity on mouse type II collagen arthritis as Paw swelling* of all animals in each group on day 44 at intraperitoneal dose of 18 mg/kg; format: functional
Summary of the method: (§1)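 DBA/1 mice immunized with bovine type II collagen (Courtenay method, modified), antigen booster at day 21. Compounds given ip from 2 days before the first collagen challenge, then every 2 days. Hind paw dimensions (mm) measured for both limbs of all animals, expressed as mean ± SD. Eight mice per dose; untreated controls pooled from four experiments (48 animals).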

Mus musculus [2] = assay: Incidence of disease(mouse type II collagen arthritis) was scored as the percentage of animals within each experimental group that exhibited joint or limb inflammation on day 37 at intraperitoneal of dose 12 mg/kg; format: functional
Summary of the method: (§2)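 DBA/1 mice were immunized with bovine type II collagen (modified Courtenay method), with a collagen booster on day 21. Compounds were given ip starting 2 days before the first collagen challenge and every 2 days thereafter. Incidence was the percentage of animals per group with joint or limb inflammation, scored on days 23, 30, 37 and 44.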

Mus musculus [3] = assay: Incidence of disease(mouse type II collagen arthritis) was scored as the percentage of animals within each experimental group that exhibited joint or limb inflammation on day 23 at intraperitoneal of dose 12 mg/kg; format: functional; summary of the method: as §2
Mus musculus [4] = assay: Incidence of disease(mouse type II collagen arthritis) was scored as the percentage of animals within each experimental group that exhibited joint or limb inflammation on day 44 at intraperitoneal of dose 12 mg/kg; format: functional; summary of the method: as §2
Mus musculus [5] = assay: Incidence of disease(mouse type II collagen arthritis) was scored as the percentage of animals within each experimental group that exhibited joint or limb inflammation on day 30 at intraperitoneal of dose 18 mg/kg; format: functional; summary of the method: as §2
Mus musculus [6] = assay: Incidence of disease(mouse type II collagen arthritis) was scored as the percentage of animals within each experimental group that exhibited joint or limb inflammation on day 44 at intraperitoneal of dose 18 mg/kg; format: functional; summary of the method: as §2
Mus musculus [7] = assay: Tested for antiinflammatory activity on mouse type II collagen arthritis as Paw swelling* of all animals in each group on day 37 at intraperitoneal dose of 12 mg/kg; format: functional; summary of the method: as §1
Mus musculus [8] = assay: Tested for antiinflammatory activity on mouse type II collagen arthritis as Paw swelling* of all animals in each group on day 23 at intraperitoneal dose of 18 mg/kg; format: functional; summary of the method: as §1
Mus musculus [9] = assay: Tested for antiinflammatory activity on mouse type II collagen arthritis as Paw swelling* of all animals in each group on day 30 at intraperitoneal dose of 12 mg/kg; format: functional; summary of the method: as §1
Mus musculus [10] = assay: Incidence of disease(mouse type II collagen arthritis) was scored as the percentage of animals within each experimental group that exhibited joint or limb inflammation on day 23 at intraperitoneal dose of 18 mg/kg; format: functional; summary of the method: as §2
L1210 = assay: Concentration required to inhibit the growth of L1210 cells; format: functional, cell-based; details: Mus musculus
Mus musculus [11] = assay: Tested for antiinflammatory activity on mouse type II collagen arthritis as Paw swelling* of all animals in each group on day 23 at intraperitoneal dose of 12 mg/kg; format: functional; summary of the method: as §1
Mus musculus [12] = assay: Incidence of disease(mouse type II collagen arthritis) was scored as the percentage of animals within each experimental group that exhibited joint or limb inflammation on day 30 at intraperitoneal of dose 12 mg/kg; format: functional; summary of the method: as §2
Mus musculus [13] = assay: Tested for antiinflammatory activity on mouse type II collagen arthritis as Paw swelling* of all animals in each group on day 37 at intraperitoneal dose of 18 mg/kg; format: functional; summary of the method: as §1
Mus musculus [14] = assay: Tested for antiinflammatory activity on mouse type II collagen arthritis as Paw swelling* of all animals in each group on day 44 at intraperitoneal dose of 12 mg/kg; format: functional; summary of the method: as §1
Mus musculus [15] = assay: Incidence of disease(mouse type II collagen arthritis) was scored as the percentage of animals within each experimental group that exhibited joint or limb inflammation on day 37 at intraperitoneal of dose 18 mg/kg; format: functional; summary of the method: as §2
[16] = Concentration required to inhibit the growth of chang liver cells; format: functional; details: Homo sapiens
Mus musculus [17] = assay: Tested for antiinflammatory activity on mouse type II collagen arthritis as Paw swelling* of all animals in each group on day 30 at intraperitoneal dose of 18 mg/kg; format: functional; summary of the method: as §1
Mus musculus [18] = assay: Tested for antiinflammatory activity on mouse type II collagen arthritis as Paw swelling* of all animals in each group on day 23 at intraperitoneal dose of 8 mg/kg; format: functional; summary of the method: as §1
Mus musculus [19] = assay: Incidence of disease(mouse type II collagen arthritis) was scored as the percentage of animals within each experimental group that exhibited joint or limb inflammation on day 30 at intraperitoneal of dose 8 mg/kg; format: functional; summary of the method: as §2
Mus musculus [20] = assay: Tested for antiinflammatory activity on mouse type II collagen arthritis as Paw swelling* of all animals in each group on day 44 at intraperitoneal dose of 8 mg/kg; format: functional; summary of the method: as §1
Mus musculus [21] = assay: Incidence of disease(mouse type II collagen arthritis) was scored as the percentage of animals within each experimental group that exhibited joint or limb inflammation on day 44 at intraperitoneal of dose 8 mg/kg; format: functional; summary of the method: as §2
Mus musculus [22] = assay: Incidence of disease(mouse type II collagen arthritis) was scored as the percentage of animals within each experimental group that exhibited joint or limb inflammation on day 44 at intraperitoneal of dose 4 mg/kg; format: functional; summary of the method: as §2
Mus musculus [23] = assay: Incidence of disease(mouse type II collagen arthritis) was scored as the percentage of animals within each experimental group that exhibited joint or limb inflammation on day 23 at intraperitoneal dose of 4 mg/kg; format: functional; summary of the method: as §2
Mus musculus [24] = assay: Tested for antiinflammatory activity on mouse type II collagen arthritis as Paw swelling* of all animals in each group on day 37 at intraperitoneal dose of 2 mg/kg; format: functional; summary of the method: as §1
Mus musculus [25] = assay: Tested for antiinflammatory activity on mouse type II collagen arthritis as Paw swelling* of all animals in each group on day 44 at intraperitoneal dose of 2 mg/kg; format: functional; summary of the method: as §1
Mus musculus [26] = assay: Tested for antiinflammatory activity on mouse type II collagen arthritis as Paw swelling* of all animals in each group on day 37 at intraperitoneal dose of 4 mg/kg; format: functional; summary of the method: as §1
Mus musculus [27] = assay: Tested for antiinflammatory activity on mouse type II collagen arthritis as Paw swelling* of all animals in each group on day 37 at intraperitoneal dose of 8 mg/kg; format: functional; summary of the method: as §1
Mus musculus [28] = assay: Tested for antiinflammatory activity on mouse type II collagen arthritis as Paw swelling* of all animals in each group on day 23 at intraperitoneal dose of 2 mg/kg; format: functional; summary of the method: as §1
Mus musculus [29] = assay: Incidence of disease(mouse type II collagen arthritis) was scored as the percentage of animals within each experimental group that exhibited joint or limb inflammation on day 37 at intraperitoneal of dose 8 mg/kg; format: functional; summary of the method: as §2
Mus musculus [30] = assay: Tested for antiinflammatory activity on mouse type II collagen arthritis as Paw swelling* of all animals in each group on day 30 at intraperitoneal dose of 8 mg/kg; format: functional; summary of the method: as §1
Mus musculus [31] = assay: Incidence of disease(mouse type II collagen arthritis) was scored as the percentage of animals within each experimental group that exhibited joint or limb inflammation on day 37 at intraperitoneal of dose 4 mg/kg; format: functional; summary of the method: as §2
Mus musculus [32] = assay: Incidence of disease(mouse type II collagen arthritis) was scored as the percentage of animals within each experimental group that exhibited joint or limb inflammation on day 30 at intraperitoneal of dose 4 mg/kg; format: functional; summary of the method: as §2
Mus musculus [33] = assay: Tested for antiinflammatory activity on mouse type II collagen arthritis as Paw swelling* of all animals in each group on day 30 at intraperitoneal dose of 4 mg/kg; format: functional; summary of the method: as §1
Mus musculus [34] = assay: Incidence of disease(mouse type II collagen arthritis) was scored as the percentage of animals within each experimental group that exhibited joint or limb inflammation on day 37 at intraperitoneal of dose 2 mg/kg; format: functional; summary of the method: as §2
Mus musculus [35] = assay: Incidence of disease(mouse type II collagen arthritis) was scored as the percentage of animals within each experimental group that exhibited joint or limb inflammation on day 23 at intraperitoneal dose of 8 mg/kg; format: functional; summary of the method: as §2
Mus musculus [36] = assay: Tested for antiinflammatory activity on mouse type II collagen arthritis as Paw swelling* of all animals in each group on day 23 at intraperitoneal dose of 4 mg/kg; format: functional; summary of the method: as §1
Mus musculus [37] = assay: Incidence of disease(mouse type II collagen arthritis) was scored as the percentage of animals within each experimental group that exhibited joint or limb inflammation on day 44 at intraperitoneal of dose 2 mg/kg; format: functional; summary of the method: as §2
Mus musculus [38] = assay: Incidence of disease(mouse type II collagen arthritis) was scored as the percentage of animals within each experimental group that exhibited joint or limb inflammation on day 30 at intraperitoneal of dose 2 mg/kg; format: functional; summary of the method: as §2
Mus musculus [39] = assay: Tested for antiinflammatory activity on mouse type II collagen arthritis as Paw swelling* of all animals in each group on day 44 at intraperitoneal dose of 4 mg/kg; format: functional; summary of the method: as §1
Mus musculus [40] = assay: Tested for antiinflammatory activity on mouse type II collagen arthritis as Paw swelling* of all animals in each group on day 30 at intraperitoneal dose of 2 mg/kg; format: functional; summary of the method: as §1
Mus musculus [41] = assay: Incidence of disease(mouse type II collagen arthritis) was scored as the percentage of animals within each experimental group that exhibited joint or limb inflammation on day 23 at intraperitoneal dose of 2 mg/kg; format: functional; summary of the method: as §2

Nc1nc(N)c2nc(CCc3ccc(C(=O)NC(CCC(=O)O)C(=O)O)s3)cnc2n1 (centres undefined)
Paw swelling (Mus musculus [1]): 2.38 mm
Animals (Mus musculus [2]): 50%
Animals (Mus musculus [3]): 0%
Animals (Mus musculus [4]): 50%
Animals (Mus musculus [5]): 0%
Animals (Mus musculus [6]): 25%
Paw swelling (Mus musculus [7]): 2.28 mm
Paw swelling (Mus musculus [8]): 2.14 mm
Paw swelling (Mus musculus [9]): 2.15 mm
Animals (Mus musculus [10]): 0%
IC50 (L1210): 0.0081 µM
Paw swelling (Mus musculus [11]): 2.15 mm
Animals (Mus musculus [12]): 0%
Paw swelling (Mus musculus [13]): 2.26 mm
Paw swelling (Mus musculus [14]): 2.58 mm
Animals (Mus musculus [15]): 38%
IC50 [16]: 0.0031 µM
Paw swelling (Mus musculus [17]): 2.16 mm

Nc1nc(N)c2nc(CCc3ccc(C(=O)NC(CCC(=O)O)C(=O)O)cn3)cnc2n1 (centres undefined)
Paw swelling (Mus musculus [18]): 2.08 mm
Animals (Mus musculus [19]): 38%
Paw swelling (Mus musculus [20]): 2.33 mm
Animals (Mus musculus [21]): 50%
Animals (Mus musculus [22]): 100%
Animals (Mus musculus [23]): 0%
Paw swelling (Mus musculus [24]): 2.67 mm
Paw swelling (Mus musculus [25]): 2.88 mm
Paw swelling (Mus musculus [26]): 2.57 mm
Paw swelling (Mus musculus [27]): 2.2 mm
Paw swelling (Mus musculus [28]): 2.13 mm
Animals (Mus musculus [29]): 25%
Paw swelling (Mus musculus [30]): 2.22 mm
Animals (Mus musculus [31]): 71%
Animals (Mus musculus [32]): 57%
Paw swelling (Mus musculus [33]): 2.24 mm
IC50 (L1210): 0.088 µM
Animals (Mus musculus [34]): 63%
Animals (Mus musculus [35]): 0%
Paw swelling (Mus musculus [36]): 2.08 mm
Animals (Mus musculus [37]): 88%
Animals (Mus musculus [38]): 50%
Paw swelling (Mus musculus [39]): 2.68 mm
IC50 [16]: 0.036 µM
Paw swelling (Mus musculus [40]): 2.35 mm
Animals (Mus musculus [41]): 0%
